Ends that are not written are not given here.
Experiments:
[1] = system: meningeal blood flow (dura mater); experiment: Laser Doppler flowmetry of meningeal blood flow; type: in vivo, rat
[2] = system: ddC-induced tactile hypersensitivity; experiment: ddC-induced neuropathic pain, paw withdrawal threshold; type: in vivo, rat; details: single ddC injection
neurons [3] = experiment: Cell permeation / entry into neurons; details: in vitro, ex vivo and in vivo
[4] = system: cytosolic loop 1 (L1) of CaV2.2; experiment: Surface plasmon resonance, immobilized L1; type: binding; details: 1/3/5 μM; dissociation monitored for 4 min
Outline: (§1)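 Test peptide or scrambled control peptide injected at 1, 3 and 5 μM over immobilized CaV2.2 L1 or Ct-dis. Binding was recorded as sensorgrams in resonance units, with dissociation followed for 4 min.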

N-type Ca^2+ channels = type: cell-based; details: DRGs, Fura-2 imaging
[5] = system: dorsal root ganglion (DRG) neurons; experiment: Depolarization-induced calcium influx, DRG neurons; type: cell-based; details: plasmid expression
[6] = system: interaction between tubulin and CRMP-2; experiment: Co-immunoprecipitation with CRMP-2 antibody from spinal cord lysates, tubulin; type: binding
CaV2.2 = CaV2.2 surface localisation; type: cell-based; details: CAD neuronal cell line, co-expression of CaV2.2 with CBD3 (fused to GFP)
[7] = system: distal C-terminus (Ct-dis) of CaV2.2; experiment: Surface plasmon resonance, immobilized Ct-dis; type: binding; details: 1/3/5 μM; dissociation monitored for 4 min
Outline: as §1

hippocampal neurons = experiment: Depolarization-induced calcium influx, hippocampal neurons; type: cell-based; details: plasmid expression
neurons [8] = details: not told
[9] = system: interaction between CRMP-2 and L1 of CaV2.2; experiment: In vitro binding; details: L1-GST, peptide 10 μM
Outline: (§2)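 GST fusions of the CaV2.2 loop 1 (L1) or distal C-terminus (Ct-dis) incubated in vitro with CRMP-2 alongside test peptide or scrambled control peptide, each at 10 μM. CRMP-2 retained on the fusion proteins was detected by immunoblot with a CRMP-2 antibody.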

[10] = system: interaction between CRMP-2 and Ct-dis of CaV2.2; experiment: In vitro binding; details: Ct-dis-GST, peptide 10 μM
Outline: as §2

formalin-induced edema = experiment: Formalin-induced paw edema; type: in vivo, rat; details: formalin 2.5%, compared to saline; 1 h after injection

In the case of `COc1cc(CNC(=O)CCCC/C=C/C(C)C)ccc1O` [Capsaicin, capsaicin], the “Meningeal blood flow response to capsaicin alone” value ([1]; nasally administered capsaicin, 100 nM) is reported as “rapid and robust increase in meningeal blood flow”.

For `Nc1ccn([C@H]2CC[C@@H](CO)O2)c(=O)n1` [ddC, 2',3'-dideoxycytidine], the “PWT after ddC” value [2] was “exhibited a decrease in PWT”.

For CBD3 (ARSRLAELRGVPRGL), the “Passage into cells, time” value (neurons [3]) was “conjugation of CBD3 to HIV-1 TAT facilitated its passage into cells in vitro, ex vivo and in vivo within minutes”, the “Binding to immobilized L1” value [4] was “bound to immobilized L1 and Ct-dis proteins” and the “K+-evoked Ca2+ influx, channel selectivity” value (N-type Ca^2+ channels) was “reduced K^+-evoked Ca^2+ influx selectively through N-type Ca^2+ channels”. The Depolarization-induced calcium influx [5] was “reduced depolarization-induced calcium influx”, the “Effect on interaction between tubulin and CRMP-2” value [6] was “did not affect the interaction between tubulin and CRMP-2” and the “CaV2.2 localisation on co-expression” value (CaV2.2) was “almost complete retention of the channel in cytoplasmic aggregates”. The “Binding to immobilized Ct-dis” value [7] was “bound to immobilized L1 and Ct-dis proteins”, the Depolarization-induced calcium influx (hippocampal neurons) was “reduced depolarization-induced calcium influx” and the “Cell permeability / entry into neurons” value (neurons [8]) was “not cell permeant”. The “Ability of L1 to pull down CRMP-2” value [9] was “dramatic reduction in ability of L1 or Ct-dis proteins to pull down CRMP-2” and the “Ability of Ct-dis to pull down CRMP-2” value [10] was “dramatic reduction in ability of L1 or Ct-dis proteins to pull down CRMP-2”.

With “CGRP8-37: CGRP antagonist (VTHRLAGLLSRSGGVVKNNFVPTNVGSKAF; ends and bridges not checked; UniProt P06881 90-119, looked up, fragment)” the “Dependence of capsaicin-induced blood flow changes on CGRP” value ([1]; prior dural administration of CGRP antagonist) was “could be blocked by prior dural administration of the CGRP antagonist, CGRP8-37”.

In the case of Formalin, the “Change in paw thickness” value (formalin-induced edema) is reported as 4 fold.
